Experimental data gathered from unrelated publications.
Lines come from different studies, so protocols differ.
Target: Serine/threonine-protein kinase 33 (STK33, Homo sapiens, UniProt Q9BYT3)

The remaining binding of CS(=O)(=O)N1CCCC(NC(=O)[C@H](CCC2CCCCC2)NC(=O)c2ccc(CNc3ncnc4c3nnn4-c3ccccc3)cc2)C1 (stereo partly shown) is reported as 84% (cell-free assay; competition with immobilised ligand; 0.1 µM).
Cc1ccc(NC(=O)c2ccc(C)c(C(F)(F)F)c2)cc1C#Cc1nn(C2CCC(O)CC2)c2ncnc(N)c12 (stereo not shown) has a remaining signal of 109% (cell-free assay; 10 µM).
The remaining binding of CCS(=O)(=O)c1cc2cc(C[C@@](O)(CC(C)(C)c3ccc(F)cc3C(N)=O)C(F)(F)F)[nH]c2cn1 is reported as 91% (cell-free assay; competition with immobilised ligand; 1 µM).
For Cn1cncc1C1=CN(c2ncnc3[nH]cnc23)CCS1, the inhibition was 80.5% (enzyme activity; inhibitor; radiometric; 2 µM).
CC(C)c1ccc(NC(=O)c2cccs2)c(-c2nc3ccccc3[nH]c2=O)c1 gave an activity vs control of 39% (enzyme activity; inhibitor; 1 µM).
With CC(C)(O)[C@H]1CC[C@H](Nc2ccc3ncc(-c4cccc(C(F)(F)F)c4)n3n2)CC1 the remaining activity was 40.5% (enzyme activity; inhibitor; 1 µM).
The inhibition of CN1CC(Oc2cnc(C#N)cc2-c2ccn3nc(NC(=O)C4CC4)cc3c2)C1 is reported as -3% (enzyme activity; inhibitor; 1 µM).
The remaining activity of Cc1sc(C(=O)NC2COC2)cc1-n1cc(NC(=O)Nc2c(F)cccc2Cl)cn1 is reported as 87.6% (enzyme activity; inhibitor; 10 µM).
COc1cc(-c2cn(C3CCc4ccccc4N(CC(F)(F)F)C3=O)nn2)ccc1-n1ccc(C)n1 (stereo not shown) gave a remaining binding of 100% (cell-free assay; competition with immobilised ligand; 1 µM).
With CCCOc1ccc(OC)c(F)c1C(=O)c1ccc(C(=O)N[C@@H]2CNC[C@H]2NC(=O)c2ccc3[nH]ncc3c2)cc1 the remaining activity was 7% (enzyme activity; inhibitor; 10 µM).
For Nc1ncnc2occ(-c3ccc(NC(=O)Nc4cc(C(F)(F)F)ccc4F)cc3)c12, the remaining activity was 4.3% (enzyme activity; inhibitor; 20 µM).
The activity vs control of FC(F)(F)Oc1cccc(-c2cnc3ccc(-c4ccncc4)nn23)c1 is reported as 95% (enzyme activity; inhibitor; radiometric; 1 µM).
COc1cc(Nc2cnc(C#N)c(O[C@H](C)CN(C)C)n2)ncc1-c1cnn(C)c1 gave a remaining activity of 59% (enzyme activity; inhibitor; radiometric; 1 µM).
CN(C)c1ncnc(-c2ccc3nc(Nc4cc(CN5CCN(C(=O)CC(F)(F)F)CC5)ccn4)[nH]c3c2)c1Cl gave a remaining binding of 100% (cell-free assay; competition with immobilised ligand; 1 µM).
For Cn1cnc(Br)c1C1=CN(c2ncnc3[nH]cnc23)CCS1, the inhibition was 78.4% (enzyme activity; inhibitor; radiometric; 2 µM).
Cn1cc(Cl)c2c(Oc3c(F)cc(Nc4cc(Cl)nc(N)n4)cc3F)ccnc21 gave a remaining binding of 100% (cell-free assay; competition with immobilised ligand; 0.1 µM).
Cc1ncc([N+](=O)[O-])n1C(=NO)c1ccccc1C(F)(F)F gave an inhibition of 11.4% (enzyme activity; inhibitor; 10 µM).
With Cc1cc(NC(=O)c2cccc(S(F)(F)(F)(F)F)c2)cc(-n2ccn3nc(-c4cccnc4)cc23)c1 the remaining binding was 87.8% (cell-free assay; competition with immobilised ligand; 1 µM).
Cc1ccc(Nc2nccc(N(C)c3ccc4c(C)n(C)nc4c3)n2)cc1S(N)(=O)=O gave an inhibition of -2% (enzyme activity; inhibitor; 0.3 µM).
